Some results are limits rather than exact numbers.

The values below come from ChEMBL document CHEMBL1132187, “Synthesis, in vitro antiproliferative activity, and DNA-binding properties of hybrid molecules containing pyrrolo[2,1-c][1, 4]benzodiazepine and minor-groove-binding oligopyrrole carriers” (J Med Chem, 1999).

One assay deals with Nucleic Acid. The assay can be described thus: Inhibitory concentration against human estrogen receptor(ER) polymerase chain reaction product. In kind it is nucleic-acid assay. A digest of the protocol: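 Target DNA was 20 ng of pBLCAT8ERCAT1 plasmid, preincubated 5 min at room temperature with increasing drug amounts, then PCR-amplified with Taq: 92 °C 1 min, 55 °C annealing 1 min, 72 °C 1 min. Products run on 2% agarose gels; IC50 is the concentration giving 50% inhibition of ER PCR product generation.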

The test system of assay [1] is Human immunodeficiency virus 1. The experiment in a line: Inhibitory concentration against HIV-1 LTR polymerase chain reaction product. In kind it is functional. A digest of the protocol:
(§1)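 Target DNA was 20 ng of preamplified, purified PCR product, preincubated 5 min at room temperature with increasing drug amounts, then PCR-amplified with Taq: 92 °C 1 min, 62 °C annealing 1 min, 72 °C 1 min. Products run on 2% agarose gels; IC50 is the concentration giving 50% inhibition of PCR product generation.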

The test system of a further assay is Jurkat. The experiment in a line: In vitro inhibition of Jurkat cell proliferation. In kind it is functional, cell-based. The following applies: Homo sapiens. A digest of the protocol: (§2)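 Exponentially growing cells kept as stationary suspension in RPMI 1640 with 10% FCS, 2 mM L-glutamine, penicillin/streptomycin; exposed to a range of drug concentrations (DMSO stock 1 mg/mL, diluted just before addition) for 4 days; survivors counted by Coulter counter. IC50 vs untreated controls, duplicate cultures per concentration, experiments repeated at least twice, vehicle controls included.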

Another assay has as its system K562. The experiment in a line: In vitro inhibition of K-562 cell proliferation. The following applies: Homo sapiens. In kind it is functional, cell-based. A digest of the protocol:
as §2

Assay [2] in a line: Inhibitory concentration against human c-myc polymerase chain reaction product. In kind it is functional. Summed up:
as §1

Take `COc1cc2c(cc1OCCC(=O)Nc1cc(C(=O)NCCC(=N)N)n(C)c1)N=C[C@@H]1CCCN1C2=O`: the IC50 (commonly the point on the concentration scale where inhibition reaches its midpoint) at Nucleic Acid is 3 µM; in assay [1], 1 µM; with Jurkat it was 80 µM; in the assay on K562, above 100 µM; in assay [2] it was 4 µM.
The matching figures for `COC(=O)CCOc1cc2c(cc1OC)C(=O)N1CCC[C@H]1C=N2`: above 250 µM, above 250 µM, 3 µM, 1.5 µM and above 250 µM.
Turning to `COc1cc2c(cc1OCCC(=O)Nc1cc(C(=O)Nc3cc(C(=O)Nc4cc(C(=O)Nc5cc(C(=O)NCCC(=N)N)n(C)c5)n(C)c4)n(C)c3)n(C)c1)N=C[C@@H]1CCCN1C2=O`, the IC50 at Nucleic Acid amounted to 0.2 µM; in assay [1], 2 µM; in the assay on Jurkat it was 0.07 µM; with K562, 0.04 µM; in assay [2] it was 2 µM.
For `Cn1cc(NC(=O)c2cc(NC(=O)c3cc(NC(=O)c4cc(N)cn4C)cn3C)cn2C)cc1C(=O)NCCC(=N)N`, the IC50 against Nucleic Acid was found to be 0.5 µM; in assay [1], 20 µM; with Jurkat, 25 µM; in the assay with K562, 12 µM; in assay [2], 12 µM.
Consider `COc1cc2c(cc1OC)C(=O)N1CCC[C@H]1C=N2`, for which the results for the IC50 in the assay on Jurkat and with K562 were 2.2 µM and 1 µM, respectively.
Take `COc1cc2c(cc1OCCC(=O)Nc1cc(C(=O)Nc3cc(C(=O)NCCC(=N)N)n(C)c3)n(C)c1)N=C[C@@H]1CCCN1C2=O`: the half-inhibitory concentration (IC50) on Nucleic Acid was 2 µM; in assay [1], 0.8 µM; with Jurkat, 50 µM; in the assay with K562, 6 µM; in assay [2], 6 µM.
On to `COc1cc2c(cc1OCCC(=O)Nc1cc(C(=O)Nc3cc(C(=O)Nc4cc(C(=O)NCCC(=N)N)n(C)c4)n(C)c3)n(C)c1)N=C[C@@H]1CCCN1C2=O`, for which the IC50 against Nucleic Acid turned out to be 0.8 µM; in assay [1], 2 µM; in the assay on Jurkat it was 0.8 µM; in the assay on K562, 0.7 µM; in assay [2] it was 2.5 µM.
As to `Cn1cc(NC(=O)c2cc(NC(=O)c3cc(NC=O)cn3C)cn2C)cc1C(=O)NCCC(=N)N`, the half-inhibitory concentration (IC50) against Nucleic Acid worked out at 5 µM; in assay [1], 50 µM; in the assay with Jurkat, 20 µM; in the assay with K562, 12 µM; in assay [2], 25 µM.
